Data on ten compounds can be found in PMC3428732 (Analytical chemistry, 2012).

Data set [1] is described as follows: Peptide degradation in a HeLa cytosolic lysate. The format is in vitro ADME, human. Conditions: for half-life at 1 μM: human, HeLa cytosolic lysate. The method, boiled down:
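Fluorescein-labelled peptide (1 μM) incubated at 37 °C with HeLa or LNCaP cytosolic lysate (3 mg mL⁻¹ total protein). Aliquots were quenched with HCl to 100 mM final; the 0 min point was acidified before peptide addition. Products were separated by CE-LIF, and fragments were identified by spiking in 250 nM standards. Initial rates were taken from the 0 and 5 min points, normalised to cytosolic protein (zmol pg⁻¹ s⁻¹). Triplicates used different lysates; mean ± SD.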

The target in another data set is PKBα kinase (Homo sapiens, UniProt P31749). Briefly: in vitro kinase assay with purified PKBα. The format is biochemical. The method in brief: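 Active purified PKBα (6 nM) with N-terminally fluorescein-labelled peptide substrate (25 μM) at 30 °C. Buffer: 8 mM MOPS pH 7.0, 0.2 mM EDTA, 4 mM MgCl₂, 1 mM ATP. Aliquots were removed over time and stopped by heating at 90 °C for 4 min. Phosphorylation was quantified by CE-LIF. Triplicates used different enzyme aliquots on different days; mean ± SD.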
Sequence of PKBα kinase (P31749 whole entry): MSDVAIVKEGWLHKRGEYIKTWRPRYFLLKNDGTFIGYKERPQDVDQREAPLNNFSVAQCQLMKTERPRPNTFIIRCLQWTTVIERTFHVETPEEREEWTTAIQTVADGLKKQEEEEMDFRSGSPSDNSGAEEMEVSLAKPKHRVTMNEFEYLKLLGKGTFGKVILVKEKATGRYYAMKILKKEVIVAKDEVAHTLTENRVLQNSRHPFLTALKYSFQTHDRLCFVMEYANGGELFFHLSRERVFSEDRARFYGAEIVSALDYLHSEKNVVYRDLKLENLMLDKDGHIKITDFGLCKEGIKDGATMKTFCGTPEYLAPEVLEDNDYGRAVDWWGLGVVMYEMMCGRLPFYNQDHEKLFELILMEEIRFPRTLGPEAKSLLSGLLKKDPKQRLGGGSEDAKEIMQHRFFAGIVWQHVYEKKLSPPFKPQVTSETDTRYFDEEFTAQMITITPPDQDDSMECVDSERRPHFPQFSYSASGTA

Data set [2] has as its system PKB activity in single LNCaP cells. Briefly: Peptide phosphorylation in single LNCaP cells. Type of data set: cell-based, human. The following applies: LNCaP cells pre-incubated with 500 nM wortmannin (10 min), then loaded with VI-B, 5 min; n = 10.

Square brackets hold non-standard residues; d marks the D form. Peptide text beside a SMILES is read from it. * marks the point of attachment. 6FAM = O=C1OC2(c3ccc(O)cc3Oc3cc(O)ccc32)c2cc(C(=O)*)ccc21; Phe(F5) = N[C@@H](Cc1c(F)c(F)c(F)c(F)c1F)C(=O)O; NMeR = CN[C@@H](CCCNC(=N)N)C(=O)O; NMeF = CN[C@@H](Cc1ccccc1)C(=O)O; βAla = NCCC(=O)O

On to `C[C@H](NC(=O)[C@H](C)NC(=O)[C@H](CCCNC(=N)N)N(C)C(=O)[C@@H]1CCCN1C(=O)[C@H](CCCNC(=N)N)NC(=O)CNC(=O)c1ccc2c(c1)C1(OC2=O)c2ccc(O)cc2Oc2cc(O)ccc21)C(=O)N[C@H](C(=O)N[C@@H](Cc1ccccc1)C(=O)N[C@@H](C)C(=O)N[C@@H](CCC(=O)O)C(=O)NCC(N)=O)[C@@H](C)O` [III-B, 6FAM-GRP-MeArg-AATFAEG] (6FAM-GRP[NMeR]AATFAEG-NH2), for which the “6-residue fragment (alanine-threonine bond hydrolysis), % of all peptide present” value in data set [1] (HeLa lysate, within 15 min) worked out at 92%. The compound also registered a half-life at 1 μM in data set [1] of 2 min. Also, the “fold longer t50%P than peptide I” value on PKBα kinase is recorded as “more than 50 X”.

`C[C@H](NC(=O)[C@H](C)NC(=O)[C@@H](CCCNC(=N)N)NC(=O)[C@@H]1CCCN1C(=O)[C@H](CCCNC(=N)N)NC(=O)CNC(=O)c1ccc2c(c1)C1(OC2=O)c2ccc(O)cc2Oc2cc(O)ccc21)C(=O)N[C@H](C(=O)N[C@@H](Cc1ccccc1)C(=O)N[C@@H](C)C(=O)N[C@@H](CCC(=O)O)C(=O)NCC(N)=O)[C@@H](C)O` [III-D, 6FAM-GRP-DArg-AATFAEG] (6FAM-GRP[dR]AATFAEG-NH2): in data set [1], the half-life at 1 μM is 17 min.

With `C[C@H](NC(=O)[C@H](Cc1ccccc1)NC(=O)[C@@H](NC(=O)CCNC(=O)[C@H](C)NC(=O)[C@H](CCCNC(=N)N)N(C)C(=O)[C@@H]1CCCN1C(=O)[C@H](CCCNC(=N)N)NC(=O)CNC(=O)c1ccc2c(c1)C1(OC2=O)c2ccc(O)cc2Oc2cc(O)ccc21)[C@@H](C)O)C(=O)N[C@@H](CCC(=O)O)C(=O)NCC(N)=O` [IV-A, 6FAM-GRP-MeArg-A-βAla-TFAEG] (6FAM-GRP[NMeR]A[βAla]TFAEG-NH2), the half-life at 1 μM in data set [1] turned out to be 14 min.

In turn, `C[C@H](NC(=O)[C@H](Cc1ccccc1)NC(=O)[C@@H](NC(=O)[C@@H](C)NC(=O)[C@H](C)NC(=O)[C@H](CCCNC(=N)N)N(C)C(=O)[C@@H]1CCCN1C(=O)[C@H](CCCNC(=N)N)NC(=O)CNC(=O)c1ccc2c(c1)C1(OC2=O)c2ccc(O)cc2Oc2cc(O)ccc21)[C@@H](C)O)C(=O)N[C@@H](CCC(=O)O)C(=O)NCC(N)=O` [IV-B, 6FAM-GRP-MeArg-A-DAla-TFAEG] (6FAM-GRP[NMeR]A[dA]TFAEG-NH2) showed a half-life at 1 μM in data set [1] of 32 min.

The compound `C[C@H](NC(=O)[C@H](Cc1ccccc1)NC(=O)[C@@H](NC(=O)[C@H](CCC(=O)O)NC(=O)[C@H](C)NC(=O)[C@H](CCCNC(=N)N)N(C)C(=O)[C@@H]1CCCN1C(=O)[C@H](CCCNC(=N)N)NC(=O)CNC(=O)c1ccc2c(c1)C1(OC2=O)c2ccc(O)cc2Oc2cc(O)ccc21)[C@@H](C)O)C(=O)N[C@@H](CCC(=O)O)C(=O)NCC(N)=O` [IV-C, 6FAM-GRP-MeArg-A-Glu-TFAEG] (6FAM-GRP[NMeR]AETFAEG-NH2) came in with a half-life at 1 μM in data set [1] of 37 min.

As for `C[C@H](NC(=O)[C@H](Cc1ccccc1)NC(=O)[C@@H](NC(=O)[C@H](Cc1ccccc1)NC(=O)[C@H](C)NC(=O)[C@H](CCCNC(=N)N)N(C)C(=O)[C@@H]1CCCN1C(=O)[C@H](CCCNC(=N)N)NC(=O)CNC(=O)c1ccc2c(c1)C1(OC2=O)c2ccc(O)cc2Oc2cc(O)ccc21)[C@@H](C)O)C(=O)N[C@@H](CCC(=O)O)C(=O)NCC(N)=O` [IV-D, 6FAM-GRP-MeArg-A-FTFAEG] (6FAM-GRP[NMeR]AFTFAEG-NH2), the half-life at 1 μM in data set [1] was found to be 14 min. Moreover, at PKBα kinase, the “fold faster t50%P than peptide III-B” value is given as “over 30 X”.

In turn, `C[C@H](NC(=O)[C@H](Cc1ccccc1)NC(=O)[C@@H](NC(=O)[C@H](Cc1ccccc1)N(C)C(=O)[C@H](C)NC(=O)[C@H](CCCNC(=N)N)N(C)C(=O)[C@@H]1CCCN1C(=O)[C@H](CCCNC(=N)N)NC(=O)CNC(=O)c1ccc2c(c1)C1(OC2=O)c2ccc(O)cc2Oc2cc(O)ccc21)[C@@H](C)O)C(=O)N[C@@H](CCC(=O)O)C(=O)NCC(N)=O` [IV-E, 6FAM-GRP-MeArg-A-MePhe-TFAEG] (6FAM-GRP[NMeR]A[NMeF]TFAEG-NH2) returned a half-life at 1 μM in data set [1] of 2 min.

On to `C[C@H](NC(=O)[C@H](Cc1c(F)c(F)c(F)c(F)c1F)NC(=O)[C@@H](NC(=O)[C@H](Cc1ccccc1)NC(=O)[C@H](C)NC(=O)[C@H](CCCNC(=N)N)N(C)C(=O)[C@@H]1CCCN1C(=O)[C@H](CCCNC(=N)N)NC(=O)CNC(=O)c1ccc2c(c1)C1(OC2=O)c2ccc(O)cc2Oc2cc(O)ccc21)[C@@H](C)O)C(=O)N[C@@H](CCC(=O)O)C(=O)NCC(N)=O` [V-A, 6FAM-GRP-MeArg-AFT-Phe(F5)-AEG] (6FAM-GRP[NMeR]AFT[Phe(F5)]AEG-NH2), for which the half-life at 1 μM in data set [1] came out at 88 min.

On to `C[C@H](NC(=O)[C@H](CCCNC(=N)N)N(C)C(=O)[C@@H]1CCCN1C(=O)[C@H](CCCNC(=N)N)NC(=O)CNC(=O)c1ccc2c(c1)C1(OC2=O)c2ccc(O)cc2Oc2cc(O)ccc21)C(=O)N[C@@H](Cc1ccccc1)C(=O)N[C@H](C(=O)N[C@@H](Cc1ccccc1)C(=O)N[C@H](C)C(=O)N[C@@H](CCC(=O)O)C(=O)NCC(N)=O)[C@@H](C)O` [V-B, 6FAM-GRP-MeArg-AFTF-DAla-EG] (6FAM-GRP[NMeR]AFTF[dA]EG-NH2), for which the “fold greater t1/2 than peptide IV-D” value in data set [1] (HeLa lysate) was “over 60 X”. For the same compound, the half-life at 1 μM in data set [1] worked out at 895 min.

In the case of `COC[C@H]1OC(=O)c2coc3c2[C@@]1(C)C1=C(C3=O)[C@@H]2CCC(=O)[C@@]2(C)C[C@H]1OC(C)=O` [wortmannin, Wortmannin], the “formation of phosphorylated product of VI-B” value in data set [2] is listed as 13% ± 12%.
